From PMC7982424 (Acta Pharmaceutica Sinica. B, 2020) come the findings set out here.

The test system of one data set is HIV-1NL4-3. In words: Anti-HIV-1 assay in TZM-GFP cells. To be noted: for inhibition at 2 µM: Human immunodeficiency virus 1, read-out: Inhibition at 2 μmol/L; for inhibition at 20 µM: Human immunodeficiency virus 1, read-out: Inhibition at 20 μmol/L. Type of data set: cell-based. The gist of the method:
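TZM-GFP cells seeded at 1 × 10^4 per well; after 24 h, medium replaced with test compound at 20 μmol/L, with actives retested at 2 μmol/L. HIV-1NL4-3 (HEK 293FT-transfection stock, MT2-propagated, PEG-concentrated) added at MOI 1 24 h later. After 48 h, GFP-positive cells counted by imaging; inhibition relative to DMSO controls. Duplicates, at least two independent experiments.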

The next data set in a line: Cytotoxicity assay. It is filed as cell-based. The following applies: human, TZM-GFP cells. The gist of the method:
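TZM-GFP cells were plated at 1 × 10^4 cells per well and exposed continuously to increasing concentrations of test compound for 72 h. Viable cells were counted by XTT. CC50 came from a log(inhibitor) vs normalized response, variable-slope fit for each independent assay, then averaged. Runs were in duplicate across at least two independent experiments; mean ± SD.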

Data set [1] in a line: Microsomal stability assay, human liver microsomes. It is filed as in vitro ADME. The following applies: human, pH 7.4. For orientation: Microsomes from liver hold many membrane-bound enzymes, among them those of drug oxidation.
Data set [2] is described as follows: Microsomal stability assay, mouse liver microsomes. It is filed as in vitro ADME. The following applies: mouse, pH 7.4.

The CC50 is the concentration at which the toxic effect on the cells reaches its halfway point. Lower therefore signals greater toxicity to the cells. As a reminder, the half-life is how long it takes for the measured level to halve. A higher half-life goes with slow loss. With `CN(C(=O)[C@H](Cc1ccccc1)NC(=O)CNC(=O)c1ccccc1)c1ccccc1` [Compound 18, (S)-N-(2-((1-(Methyl(phenyl)amino)-1-oxo-3-phenylpropan-2-yl)amino)-2-oxoethyl)benzamide], in the data set on HIV-1NL4-3, the inhibition at 2 µM turned out to be 15% and the inhibition at 20 µM came out at 96%. The molecule further showed a CC50 at 72 h in the data set “Cytotoxicity assay” greater than 50 µM. The molecule further came in with a half-life at 1 μmol/L in data set [1] of 15 min. The half-life at 1 μmol/L in data set [2] is 3.6 min.

As for `CN(C(=O)[C@H](Cc1ccccc1)NC(=O)CNC(=O)c1ccccc1)c1cccc(F)c1` [Compound 23, (S)-N-(2-((1-((3-Fluorophenyl)(methyl)amino)-1-oxo-3-phenylpropan-2-yl)amino)-2-oxoethyl)benzamide], in the data set with HIV-1NL4-3, the inhibition at 2 µM amounted to 3% and the inhibition at 20 µM turned out to be 94%. The same molecule displayed a 50% cytotoxic concentration (CC50) at 72 h in the data set “Cytotoxicity assay” greater than 50 µM. For the same molecule, the half-life at 1 μmol/L in data set [1] was 12 min. This molecule also gave a half-life at 1 μmol/L in data set [2] of 3.6 min.

With `Cc1cn(CC(=O)N[C@@H](Cc2ccccc2)C(=O)N(C)c2ccc(Cl)cc2)c(=O)[nH]c1=O` [Compound 10, (S)-N-(4-Chlorophenyl)-N-methyl-2-(2-(5-methyl-2,4-dioxo-3,4-dihydropyrimidin-1(2H)-yl)acetamido)-3-phenylpropanamide], in the data set with HIV-1NL4-3 (2 μmol/L compound, HIV-1 in TZM-GFP cells), the “Inhibition at 2 μmol/L” value is “exhibited inhibition”. The same molecule returned a CC50 at 72 h in the data set “Cytotoxicity assay” greater than 50 µM. Moreover, the half-life at 1 μmol/L in data set [1] was 12 min; in data set [2], 4.6 min.
